Measurements: publication PMC4902112 (Biochemistry, 2009)

Assays:
[1] = target: T1, human tear lipocalin (TL) (Homo sapiens, UniProt P31025, W35Y); assay: fluorescence enhancement and blue shift on binding; conditions: TL 4 μM, DAUDA 2 μM, 10 mM sodium phosphate, pH 7.3; fluorescent probe
[2] = target: T1, human tear lipocalin (TL); assay: DAUDA fluorescence displacement; type: binding
[3] = target: human tear lipocalin (TL) (Homo sapiens, UniProt P31025, I106W/W35Y); assay: Trp fluorescence titration, one-site fit; type: binding
Summary of the method: (§1)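 Recombinant human TL single-Trp mutants: native Trp replaced by Tyr, one site changed to Trp. Expressed in E. coli BL21(DE3); purified by gel filtration and DEAE chromatography. About 14 μM protein in 10 mM sodium phosphate, pH 7.3, at room temperature, titrated with palmitic acid or its spin-labeled analogue. 2 min equilibration per addition. Excitation 295 nm, emission read at λmax. One-site fit gave apparent Kd and stoichiometry.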

[4] = target: human tear lipocalin (TL) (Homo sapiens, UniProt P31025, L123W/W35Y); assay: Trp fluorescence titration, one-site fit; type: binding
Summary of the method: as §1

[5] = target: human tear lipocalin (TL) (Homo sapiens, UniProt P31025, L67W/W35Y); assay: Trp fluorescence titration, one-site fit; type: binding
Summary of the method: as §1

[6] = target: human tear lipocalin (TL) (Homo sapiens, UniProt P31025, I75W/W35Y); assay: Trp fluorescence titration, one-site fit; type: binding
Summary of the method: as §1

[7] = target: human tear lipocalin (TL) (Homo sapiens, UniProt P31025, G121W/W35Y); assay: Trp fluorescence titration, one-site fit; type: binding
Summary of the method: as §1

[8] = target: human tear lipocalin (TL) (Homo sapiens, UniProt P31025, C119W/W35Y); assay: Trp fluorescence titration, one-site fit; type: binding
Summary of the method: as §1

[9] = target: human tear lipocalin (TL) (Homo sapiens, UniProt P31025, T55W/W35Y); assay: Trp fluorescence titration, one-site fit; type: binding
Summary of the method: as §1

[10] = target: human tear lipocalin (TL) (Homo sapiens, UniProt P31025, L86W/W35Y); assay: Trp fluorescence titration, one-site fit; type: binding
Summary of the method: as §1

[11] = target: human tear lipocalin (TL) (Homo sapiens, UniProt P31025, W35Y/Y115W); assay: Trp fluorescence titration, one-site fit; type: binding
Summary of the method: as §1

[12] = target: human tear lipocalin (TL) (Homo sapiens, UniProt P31025, M40W/W35Y); assay: Trp fluorescence titration, one-site fit; type: binding
Summary of the method: as §1

T1 sequence (P31025 19-176 W35Y): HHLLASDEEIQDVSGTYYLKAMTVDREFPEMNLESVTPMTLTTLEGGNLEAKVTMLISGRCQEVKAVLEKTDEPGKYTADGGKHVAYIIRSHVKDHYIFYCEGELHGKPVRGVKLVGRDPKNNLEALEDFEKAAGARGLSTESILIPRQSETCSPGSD
human tear lipocalin (TL) (Homo sapiens, UniProt P31025, G121W/W35Y), sequence (P31025 19-176 W35Y/G121W): as the sequence (P31025 19-176 W35Y) above, with G103W counted along it
human tear lipocalin (TL) (Homo sapiens, UniProt P31025, W35Y/Y115W), sequence (P31025 19-176 W35Y/Y115W): as the sequence (P31025 19-176 W35Y) above, with Y97W counted along it
human tear lipocalin (TL) (Homo sapiens, UniProt P31025, T55W/W35Y), sequence (P31025 19-176 W35Y/T55W): as the sequence (P31025 19-176 W35Y) above, with T37W counted along it
human tear lipocalin (TL) (Homo sapiens, UniProt P31025, L86W/W35Y), sequence (P31025 19-176 W35Y/L86W): as the sequence (P31025 19-176 W35Y) above, with L68W counted along it
human tear lipocalin (TL) (Homo sapiens, UniProt P31025, I106W/W35Y), sequence (P31025 19-176 W35Y/I106W): as the sequence (P31025 19-176 W35Y) above, with I88W counted along it
human tear lipocalin (TL) (Homo sapiens, UniProt P31025, C119W/W35Y), sequence (P31025 19-176 W35Y/C119W): as the sequence (P31025 19-176 W35Y) above, with C101W counted along it
human tear lipocalin (TL) (Homo sapiens, UniProt P31025, M40W/W35Y), sequence (P31025 19-176 W35Y/M40W): as the sequence (P31025 19-176 W35Y) above, with M22W counted along it
human tear lipocalin (TL) (Homo sapiens, UniProt P31025, I75W/W35Y), sequence (P31025 19-176 W35Y/I75W): as the sequence (P31025 19-176 W35Y) above, with I57W counted along it
human tear lipocalin (TL) (Homo sapiens, UniProt P31025, L67W/W35Y), sequence (P31025 19-176 W35Y/L67W): as the sequence (P31025 19-176 W35Y) above, with L49W counted along it
human tear lipocalin (TL) (Homo sapiens, UniProt P31025, L123W/W35Y), sequence (P31025 19-176 W35Y/L123W): as the sequence (P31025 19-176 W35Y) above, with L105W counted along it

In the case of `CN(C)c1cccc2c(S(=O)(=O)NCCCCCCCCCCC(=O)O)cccc12` [DAUDA, 11-((5-dimethylaminonaphthalene-1-sulfonyl)amino)undecanoic acid], the “fluorescence enhancement and blue shift on binding” value [1] is reported as “DAUDA increases significantly and exhibits a blue shift ... when bound to TL”.
`CCCCCCCCCCCC(=O)O` [LA] showed an IC50 [2] of 12600 nM.
In the case of `CCCCCCCCCCCCCCCC(=O)O` [PA], the Kd [3] is reported as 500 ± 200 nM, the Kd [4] is reported as 500 ± 100 nM and the Kd [5] is reported as 2300 ± 200 nM. It also gave a Kd [6] of 500 ± 100 nM, an IC50 [2] of 2300 nM and a Kd [7] of 300 ± 100 nM. The Kd [8] was 2800 ± 500 nM, the Kd [9] was 5800 ± 600 nM and the Kd [10] was 300 ± 100 nM. For the same compound, the Kd [11] was 400 ± 100 nM and the Kd [12] was 900 ± 200 nM.
